What was measured:
Rat [1] = test: concentration in brain after dosing; details: 2 min; dosed: alpha-Thujone; 50 mg/kg; oral; Female; Harlan Sprague Dawley
Rat [2] = test: concentration in brain after dosing; details: 2 min; dosed: alpha-Thujone; 25 mg/kg; oral; Male; Harlan Sprague Dawley
Rat [3] = test: concentration in brain after dosing; details: 10 min; dosed: alpha-Thujone; 25 mg/kg; oral; Male; Harlan Sprague Dawley
Rat [4] = test: concentration in brain after dosing; details: 6 h; dosed: alpha-Thujone; 50 mg/kg; oral; Female; Harlan Sprague Dawley
Rat [5] = test: concentration in plasma after dosing; details: 5 min; dosed: alpha-Thujone; 25 mg/kg; oral; Male; Harlan Sprague Dawley
Rat [6] = test: concentration in plasma after dosing; details: 6 h; dosed: alpha-Thujone; 25 mg/kg; oral; Male; Harlan Sprague Dawley
Rat [7] = test: concentration in plasma after dosing; details: 3 h; dosed: alpha-Thujone; 25 mg/kg; oral; Male; Harlan Sprague Dawley
Rat [8] = test: concentration in plasma after dosing; details: 2 min; dosed: alpha-Thujone; 50 mg/kg; oral; Male; Harlan Sprague Dawley
Rat [9] = test: concentration in plasma after dosing; details: 10 min; dosed: alpha-Thujone; 25 mg/kg; oral; Male; Harlan Sprague Dawley
Rat [10] = test: concentration in plasma after dosing; details: 0.25 h; dosed: Pyridine; 10 mg/kg; iv; Male; F344
Rat [11] = test: concentration in plasma after dosing; details: dosed: Pyridine, 25 mg/kg, oral, Female, Harlan Sprague-Dawley
Rat [12] = test: concentration in plasma after dosing; details: 40 h; dosed: Pyridine; 100 mg/kg; oral; Male; F344
Rat [13] = test: concentration in plasma after dosing; details: 2 min; dosed: Pyridine; 10 mg/kg; iv; Male; F344
Rat [14] = test: concentration in plasma after dosing; details: dosed: Methyleugenol, 37 mg/kg, iv, Male, F344
Rat [15] = test: concentration in plasma after dosing; details: dosed: Methyleugenol, 37 mg/kg, oral, Female, F344/N
dog = test: concentration in urine after dosing; details: dosed: trichloroethylene, 100 ppm, inhalation, duration: 6 hr, male, beagle
Summary of the method: (§1)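 Points were largely digitised from plot screenshots with WebPlotDigitizer or otherwise copied from tables, and they remain in the units each source reported. They come from published in vivo toxicokinetic studies and two structured collections. Sampling and analytical methods follow each source and were often not reported.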

human = test: concentration in urine after dosing; details: dosed: trichloroethylene, inhalation, duration: 2 hr - 20 min
Summary of the method: as §1

Rat [16] = test: concentration in plasma after dosing; details: 3 h; dosed: Primidone; 130 mg/kg; oral; Male; Harlan Sprague Dawley
Rat [17] = test: concentration in plasma after dosing; details: 18 h; dosed: Primidone; 80 mg/kg; oral; Female; F344
Rat [18] = test: concentration in plasma after dosing; details: 12 h; dosed: Primidone; 30 mg/kg; oral; Female; F344
Mouse [19] = test: concentration in plasma after dosing; details: 0.25 h; dosed: 2-Hydroxy-4-methoxybenzophenone; 250 mg/kg; oral; Female; B6C3F1
Mouse [20] = test: concentration in plasma after dosing; details: 3 h; dosed: 2-Hydroxy-4-methoxybenzophenone; 50 mg/kg; iv; Male; B6C3F1
Mouse [21] = test: concentration in plasma after dosing; details: 2 h; dosed: 2-Hydroxy-4-methoxybenzophenone; 250 mg/kg; oral; Male; B6C3F1
Mouse [22] = test: concentration in plasma after dosing; details: 2 h; dosed: 2-Hydroxy-4-methoxybenzophenone; 500 mg/kg; oral; Female; B6C3F1
Mouse [23] = test: concentration in plasma after dosing; details: 2 h; dosed: 2-Hydroxy-4-methoxybenzophenone; 250 mg/kg; oral; Female; B6C3F1
Mouse [24] = test: concentration in plasma after dosing; details: 0.25 h; dosed: 2-Hydroxy-4-methoxybenzophenone; 250 mg/kg; oral; Male; B6C3F1
Rat [25] = test: concentration in plasma after dosing; details: dosed: 2-Hydroxy-4-methoxybenzophenone, 500 mg/kg, oral, Female, F344
Rat [26] = test: concentration in brain after dosing; details: 6 h; dosed: Perfluorohexane-1-sulphonic acid – potassium salt; 16 mg/kg; oral; Female; F344
Rat [27] = test: concentration in kidney after dosing; details: 6 h; dosed: Perfluorohexane-1-sulphonic acid – potassium salt; 16 mg/kg; oral; Female; Harlan Sprague Dawley
Rat [28] = test: concentration in kidney after dosing; details: 3 h; dosed: Perfluorohexane-1-sulphonic acid – potassium salt; 16 mg/kg; oral; Female; F344
Rat [29] = test: concentration in brain after dosing; details: 24 h; dosed: Perfluorohexane-1-sulphonic acid – potassium salt; 16 mg/kg; oral; Female; Harlan Sprague Dawley
Rat [30] = test: concentration in brain after dosing; details: 3 h; dosed: Perfluorohexane-1-sulphonic acid – potassium salt; 16 mg/kg; oral; Female; F344
Rat [31] = test: concentration in kidney after dosing; details: 3 h; dosed: Perfluorohexane-1-sulphonic acid – potassium salt; 16 mg/kg; oral; Female; Harlan Sprague Dawley
Rat [32] = test: concentration in brain after dosing; details: 12 h; dosed: Perfluorohexane-1-sulphonic acid – potassium salt; 16 mg/kg; oral; Female; F344

CC(C)[C@]12CC(=O)[C@H](C)[C@H]1C2 [alpha-Thujone]
Details	concentration in brain [ng/g]	concentration in plasma [µg/mL]
Rat [1]	13.2	–
Rat [2]	11.2	–
Rat [3]	765	–
Rat [4]	42.5	–
Rat [5]	–	0.104
Rat [6]	–	0.267
Rat [7]	–	0.131
Rat [8]	–	0.152
Rat [9]	–	0.408

c1ccncc1 [Pyridine]
Details	concentration in plasma [µg/mL]
Rat [10]	4.51
Rat [12]	18.4
Rat [13]	10.1

Rat [11]
Details	concentration in plasma [µg/mL]
1 h	21.4
8 h	15.2

C=CCc1ccc(OC)c(OC)c1 [Methyleugenol]
concentration in plasma [µg/mL]
Details	3 h	5 min	6 h	10 min
Rat [14]	0.263	29.2	–	–
Rat [15]	–	–	0.00885	0.254

OCC(Cl)(Cl)Cl [trichloroethanol]
dog
Details	concentration in urine [µg/mL]
24 h	129
48 h	115
72 h	155
96 h	205
120 h	154

concentration in urine [mg/kg], human
Details	2.667 h	6.667 h	10.67 h	19.67 h
1348 mg	158	161	79.7	65.3
1681 mg	125	236	136	131
3907 mg	186	258	154	168

CCC1(c2ccccc2)C(=O)NCNC1=O [Primidone]
Details	concentration in plasma [µg/mL]
Rat [16]	108
Rat [17]	1.6
Rat [18]	5.5

O=C(c1ccccc1)c1ccc(O)cc1O [2,4-Dihydroxybenzophenone]
Details	concentration in plasma [µg/mL]
Mouse [19]	1.05
Mouse [20]	0.232
Mouse [21]	0.338
Mouse [22]	0.135
Mouse [23]	0.472
Mouse [24]	1.13

Rat [25]
Details	concentration in plasma [µg/mL]
10 h	0.206
10 min	0.116

O=S(=O)([O-])C(F)(F)C(F)(F)C(F)(F)C(F)(F)C(F)(F)C(F)(F)F.[K+] [Perfluorohexane-1-sulphonic acid – potassium salt]
Details	concentration in brain [ng/g]	concentration in kidney [ng/g]
Rat [26]	1620	–
Rat [27]	–	36900
Rat [28]	–	29100
Rat [29]	743	–
Rat [30]	1090	–
Rat [31]	–	42800
Rat [32]	1770	–

From EPA's CvTdb concentration-time database
